BindingDB's records for doi:10.1016/j.bmcl.2019.126908 (University of California Davis, 2020)

Molecular target: T1, Bifunctional epoxide hydrolase 2 (Homo sapiens, UniProt P34913)
T1 sequence (P34913 whole entry): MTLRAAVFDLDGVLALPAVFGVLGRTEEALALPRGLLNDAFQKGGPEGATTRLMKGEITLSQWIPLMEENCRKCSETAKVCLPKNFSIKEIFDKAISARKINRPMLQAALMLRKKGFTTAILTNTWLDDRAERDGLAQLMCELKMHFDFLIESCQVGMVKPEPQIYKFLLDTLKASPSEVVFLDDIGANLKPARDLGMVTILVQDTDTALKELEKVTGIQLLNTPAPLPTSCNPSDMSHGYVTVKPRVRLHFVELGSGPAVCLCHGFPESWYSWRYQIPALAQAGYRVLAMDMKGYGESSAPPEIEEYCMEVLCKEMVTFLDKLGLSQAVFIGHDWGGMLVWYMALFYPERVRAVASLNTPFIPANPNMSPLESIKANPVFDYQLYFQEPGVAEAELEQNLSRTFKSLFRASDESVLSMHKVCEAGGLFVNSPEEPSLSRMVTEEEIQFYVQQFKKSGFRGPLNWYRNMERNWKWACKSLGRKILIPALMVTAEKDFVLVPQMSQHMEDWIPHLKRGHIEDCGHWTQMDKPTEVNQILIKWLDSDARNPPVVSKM
Experiment: Inhibition of human soluble epoxide hydrolase by kinetic fluorescent assay
Procedure, shortened: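 Kinetic fluorescent read-out; each value is the mean of three separate experiments.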

| IC50 [nM] | SMILES |
| --- | --- |
| 94 | O=C(Nc1ccc(C23CC4CC(CC(C4)C2)C3)cc1)Nc1ccccc1F |
| 56 | CC(NC(=O)Nc1ccccc1F)C12CC3CC(CC(C3)C1)C2 (configuration not stated) |
